The source made the active and inactive calls. No cut-off for these calls is given here.
Assays:
Type in all cases: protein assay
[1] = target: T1, Adenylate cyclase (Rattus norvegicus) (UniProt D4A3N4+P26770+Q04400+P26769+Q03343+P40146+Q8CFM9+P21932); test: Inhibition of dopamine sensitive adenylate cyclase at 1 uM; […]
[2] = target: T1, Adenylate cyclase (Rattus norvegicus); test: Inhibition of dopamine sensitive adenylate cyclase at 10 uM
[3] = target: T1, Adenylate cyclase (Rattus norvegicus); test: Inhibition of dopamine sensitive adenylate cyclase at 30 uM
[4] = target: T1, Adenylate cyclase (Rattus norvegicus); test: Inhibition of dopamine sensitive adenylate cyclase at 100 uM
[5] = target: T1, Adenylate cyclase (Rattus norvegicus); test: Inhibition of dopamine sensitive adenylate cyclase at 10 uM; No inhibition
[6] = target: T1, Adenylate cyclase (Rattus norvegicus); test: Inhibition of dopamine sensitive adenylate cyclase at 100 uM; No inhibition
[7] = target: T1, Adenylate cyclase (Rattus norvegicus); test: Inhibition of dopamine sensitive adenylate cyclase at 0.01 uM
Summary of the method: (§1)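 Rat retinas homogenized in 150 vol/wt 2.0 mM Tris-HCl pH 7.4 with 2 mM EDTA. Incubated 20 min, 30 °C. Stopped with SDS/ATP/cyclic AMP containing [3H]cyclic AMP, then heated 85 °C, 2 min.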

[8] = target: T1, Adenylate cyclase (Rattus norvegicus); test: Inhibition of dopamine sensitive adenylate cyclase at 0.1 uM; summary of the method: as §1
[9] = target: T1, Adenylate cyclase (Rattus norvegicus); test: Inhibition of dopamine sensitive adenylate cyclase at 1 uM; summary of the method: as §1

Compound | inhibition [1] | inhibition [2] [%] | inhibition [3] [%] | inhibition [4] [%] | inhibition [5] | inhibition [6] | inhibition [7] [%] | inhibition [8] [%] | inhibition [9] [%]
CN1Cc2ccccc2C(c2ccc(Cl)c(O)c2)C1 (stereo unspecified) | inactive | 21 | 45.1 | 57.9 |  |  |  |  | 
Oc1ccc(C2CNCc3ccccc32)cc1Cl (stereo unspecified) | inactive |  |  |  | inactive | inactive |  |  | 
CN1CCc2cc(Cl)c(O)cc2[C@@H](c2ccccc2)C1 |  |  |  |  |  |  | 23.2 | 59.9 | 74.3
Oc1cc(C2CNCc3ccccc32)ccc1Cl (stereo unspecified) | inactive | 8.9 |  | 26.3 |  |  |  |  | 
Oc1cccc(C2CNCc3ccccc32)c1 (stereo unspecified) | inactive | 8.8 |  | 22.9 |  |  |  |  | 

Source: ChEMBL document CHEMBL1123939, “Evaluation of isomeric 4-(chlorohydroxyphenyl)-1,2,3,4-tetrahydroisoquinolines as dopamine D-1 antagonists” (J Med Chem, 1987)
